# Peptide text beside a SMILES is read from it.
# Legend:
# [1] = Solubility in pH 4.5 acetate buffer at 10 mg/ml after 2 hrs by UPLC-UV analysis
# [2] = Solubility in pH 4.5 acetate buffer at 10 mg/ml after 2 hrs in presence of 0.5% phenol by UPLC-UV analysis; assay type: physicochemical
# Method in brief: (§1)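 Buffers were 100 mM sodium acetate pH 4.5 or 100 mM sodium phosphate pH 7.4, with or without 0.5% phenol. Solid peptide was dispersed at 10 mg/mL, with content corrected by UPLC-MS and ion chromatography, and gently agitated for 2 h. After centrifugation (15 min, 3000 rcf), the supernatant was diluted 1:10 and quantified by UPLC-UV against a DMSO standard curve.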
# Glucagon receptor = Glucagon receptor (Homo sapiens, UniProt P47871); assay: Agonist activity at human glucagon receptor expressed in HEK293 cells assessed as cAMP accumulation after 30 mins by HTRF assay; assay type: functional, cell-based
# Glucagon receptor, sequence (P47871 whole entry): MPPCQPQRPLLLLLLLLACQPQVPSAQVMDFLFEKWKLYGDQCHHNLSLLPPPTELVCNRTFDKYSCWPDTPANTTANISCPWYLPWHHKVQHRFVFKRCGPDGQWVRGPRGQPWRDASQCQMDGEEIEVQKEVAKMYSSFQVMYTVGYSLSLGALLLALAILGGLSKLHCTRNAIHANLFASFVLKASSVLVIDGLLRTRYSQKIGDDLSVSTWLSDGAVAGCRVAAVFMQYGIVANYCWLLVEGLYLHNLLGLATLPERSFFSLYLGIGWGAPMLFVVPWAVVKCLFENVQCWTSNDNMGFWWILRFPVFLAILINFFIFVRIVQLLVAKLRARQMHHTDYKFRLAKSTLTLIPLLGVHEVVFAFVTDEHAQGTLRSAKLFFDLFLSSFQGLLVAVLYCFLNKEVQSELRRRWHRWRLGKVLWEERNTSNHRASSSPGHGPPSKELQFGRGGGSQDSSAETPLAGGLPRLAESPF
# [3] = Solubility in pH 4.5 phosphate buffer at 10 mg/ml after 2 hrs in presence of 0.5% phenol by UPLC-UV analysis; assay type: physicochemical
# [4] = molecular target: T1, Glucagon-like peptide 1 receptor (Homo sapiens, UniProt P43220); assay: Agonist activity at human GLP1R expressed in HEK293 cells assessed as cAMP accumulation after 30 mins by HTRF assay; assay type: functional, cell-based
# T1 sequence (P43220 whole entry): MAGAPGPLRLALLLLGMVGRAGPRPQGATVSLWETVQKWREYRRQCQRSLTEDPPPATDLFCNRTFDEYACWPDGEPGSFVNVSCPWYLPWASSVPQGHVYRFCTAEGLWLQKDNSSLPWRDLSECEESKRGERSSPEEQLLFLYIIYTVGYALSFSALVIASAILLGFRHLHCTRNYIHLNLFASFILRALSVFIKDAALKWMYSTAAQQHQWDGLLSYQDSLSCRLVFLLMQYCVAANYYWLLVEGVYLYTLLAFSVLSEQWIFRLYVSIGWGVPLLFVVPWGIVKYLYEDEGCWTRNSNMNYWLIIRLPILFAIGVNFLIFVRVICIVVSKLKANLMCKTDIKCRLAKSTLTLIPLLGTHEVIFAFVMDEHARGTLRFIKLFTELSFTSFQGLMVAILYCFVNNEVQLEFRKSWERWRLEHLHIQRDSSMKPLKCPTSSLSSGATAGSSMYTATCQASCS
# Homo sapiens = species on record: Homo sapiens; assay: Selectivity ratio of EC50 for human glucagon receptor expressed in HEK293 cells to EC50 for human GLP1R expressed in HEK293 cells; assay type: cell-based
# Method in brief: (§2)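 HEK293 lines stably expressing human or monkey receptor were detached with accutase. Cells were resuspended at 400 000 cells/mL in HBSS/20 mM HEPES/0.1% BSA/2 mM IBMX and exposed to peptide for 30 min at room temperature. cAMP was read by HTRF (665/620 nm) after 1 h lysis.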
# [5] = Solubility in pH 4.5 acetate buffer at 10 mg/ml after 2 hrs by UPLC-UV analysis; assay type: physicochemical
# Method in brief: as §1
# [6] = molecular target: T2, Gastric inhibitory polypeptide receptor (Homo sapiens, UniProt P48546); assay: Agonist activity at human GIP receptor expressed in HEK293 cells assessed as cAMP accumulation after 30 mins by HTRF assay; assay type: functional, cell-based
# T2 sequence (P48546 whole entry): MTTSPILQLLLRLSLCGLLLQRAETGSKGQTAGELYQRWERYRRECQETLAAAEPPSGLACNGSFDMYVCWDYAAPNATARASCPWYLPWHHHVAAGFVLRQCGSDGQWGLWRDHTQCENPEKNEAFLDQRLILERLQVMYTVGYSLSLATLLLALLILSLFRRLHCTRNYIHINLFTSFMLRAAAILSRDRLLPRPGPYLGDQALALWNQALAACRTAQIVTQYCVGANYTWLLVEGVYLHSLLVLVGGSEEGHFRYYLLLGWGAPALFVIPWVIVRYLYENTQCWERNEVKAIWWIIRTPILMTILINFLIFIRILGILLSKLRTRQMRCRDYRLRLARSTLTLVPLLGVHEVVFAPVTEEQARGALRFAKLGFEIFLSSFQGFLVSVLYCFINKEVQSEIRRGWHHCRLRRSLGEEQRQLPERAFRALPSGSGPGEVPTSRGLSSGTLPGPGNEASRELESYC
# [7] = molecular target: T1, Glucagon-like peptide 1 receptor; assay: Displacement of [125I]GLP-1 from human GLP1R expressed in HEK293 cell membranes after 180 mins by microbeta counting method
# Method in brief: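 Membranes from HEK-293 cells expressing human GLP-1 receptor (1 μg protein/well) were coated on WGA SPA beads. […] The buffer was HEPES pH 7.4 with EDTA, NaCl, MgCl2, CaCl2, protease inhibitors and 0.1% BSA. Plates were read after a 180 min delay.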
# [8] = molecular target: Glucagon-like peptide 1 receptor (Macaca fascicularis, UniProt F8V479); assay: Agonist activity at monkey GLP1R expressed in HEK293 cells assessed as cAMP accumulation after 30 mins by HTRF assay; assay type: cell-based, Macaca mulatta
# Glucagon-like peptide 1 receptor (Macaca fascicularis, UniProt F8V479), sequence (F8V479 whole entry): as the sequence (P43220 whole entry) above, with A4T, M17V, S135N, F143S, S225G, L228V, L260F, W264R, I272V counted along it
# [9] = Plasma concentration in diet-induced obesity cynomolgus monkey model at 8 ug/kg, sc for 6 weeks measured […] dose on day 43 by LC-MS analysis; assay type: ADME, organism-based, Macaca fascicularis; conditions: 0.008 mg/kg
# Method in brief: (§3)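 Obese diabetic cynomolgus monkeys were dosed once daily sc with PBS-diluted drug for 6 weeks. On day 43, blood was drawn just before dosing and at 1, 2, 4, 8 and 22 h after, into EDTA-2K tubes. Plasma was separated at 2500 × g for 10 min at 4 °C. The dual agonist was measured by LC-MS after protein precipitation; liraglutide was measured by ELISA.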
# [10] = Agonist activity at monkey GIP receptor expressed in HEK293 cells assessed as cAMP accumulation after 30 mins by HTRF assay; assay type: cell-based, Macaca mulatta; conditions: Macaca mulatta, HEK293, 0.5 h
# Method in brief: as §2
# [11] = Plasma concentration in diet-induced obesity cynomolgus monkey model at 8 ug/kg, sc for 6 weeks measured 8 hrs post dose on day 43 by LC-MS analysis; assay type: ADME, organism-based, Macaca fascicularis; conditions: 0.008 mg/kg
# Method in brief: as §3
# [12] = Plasma concentration in diet-induced obesity cynomolgus monkey model at 8 ug/kg, sc for 6 weeks measured 2 hrs post dose on day 43 by LC-MS analysis; assay type: ADME, organism-based, Macaca fascicularis; conditions: 0.008 mg/kg
# Method in brief: as §3
# [13] = Ratio of EC50 for monkey glucagon receptor expressed in HEK293 cells to EC50 for human glucagon receptor expressed in HEK293 cells; assay type: cell-based
# Method in brief: as §2
# Cynomolgus monkey [14] = assay: Antiobesity activity in diet-induced obesity cynomolgus monkey model assessed as reduction in body weight at 1.5 ug/kg on day 1 to 3, 3 ug/kg on day 4 to 6, 4.5 ug/kg on day 7 to 9, 6 ug/kg from day 10 to 17 and 8 ug/kg on day 18 to 42 administered sc once daily measured every 3 to 4 days during compound dosing relative to control; assay type: functional, Macaca fascicularis; set-up: scale not given: the % may be the effect or the level left
# Method in brief: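 Obese diabetic cynomolgus monkeys were offered about 680 kcal/day. They were block-randomized into 3 groups by body weight, fasted glucose and %HbA1C. Dosing was once daily sc in PBS vehicle over a 6-week study with ramped doses. Food and water intake were logged daily, and body weight was measured every 3–4 days. Two insulin-requiring vehicle animals were excluded.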
# Cynomolgus monkey [15] = assay: Potency index, ratio of liraglutide dose to compound dose for antiobesity activity in diet-induced obesity cynomolgus monkey model assessed as reduction in body weight administered sc once daily measured every 3 to 4 days during compound dosing; assay type: functional, Macaca fascicularis
# [16] = Solubility in pH 4.5 acetate buffer at 10 mg/ml after 2 hrs in presence of 0.5% phenol by UPLC-UV analysis
# [17] = AUC (0 to 22 hrs) in diet-induced obesity cynomolgus monkey model at 8 ug/kg, sc for 6 weeks on day 43 by LC-MS analysis; assay type: ADME, organism-based, Macaca fascicularis; set-up: dose 8 ug/kg, time < 22 hr, route subcutaneous; conditions: in vivo, 0.008 mg/kg
# Method in brief: as §3
# [18] = Plasma concentration in diet-induced obesity cynomolgus monkey model at 8 ug/kg, sc for 6 weeks measured 1 hr post dose on day 43 by LC-MS analysis; assay type: ADME, organism-based, Macaca fascicularis; conditions: 0.008 mg/kg
# Method in brief: as §3
# [19] = Agonist activity at monkey glucagon receptor expressed in HEK293 cells assessed as cAMP accumulation after 30 mins by HTRF assay; assay type: cell-based, Macaca mulatta; conditions: Macaca mulatta, HEK293, 0.5 h
# Method in brief: as §2
# [20] = Plasma concentration in diet-induced obesity cynomolgus monkey model at 8 ug/kg, sc for 6 weeks measured 4 hrs post dose on day 43 by LC-MS analysis; assay type: ADME, organism-based, Macaca fascicularis; conditions: 0.008 mg/kg
# Method in brief: as §3
# Cynomolgus monkey [21] = assay: Hypoglycemic activity in diet-induced obesity cynomolgus monkey model assessed as plasma HbA1c level at 1.5 ug/kg on day 1 to 3, 3 ug/kg on day 4 to 6, 4.5 ug/kg on day 7 to 9, 6 ug/kg from day 10 to 17 and 8 ug/kg on day 18 to 42 administered sc once daily measured on day 43 post last dose (reference value: 8.7 +/- 0.8%); assay type: functional, Macaca fascicularis
# [22] = Plasma concentration in diet-induced obesity cynomolgus monkey model at 8 ug/kg, sc for 6 weeks measured 22 hrs post dose on day 43 by LC-MS analysis; assay type: ADME, organism-based, Macaca fascicularis; conditions: 0.008 mg/kg
# Method in brief: as §3
smiles,measurement,setting,value
CCCCCCCCCCCCCCCCC(=O)N[C@@H](CCC(=O)N[C@@H](CCC(=O)NCCCC[C@H](NC(=O)[C@H](CCC(N)=O)NC(=O)[C@H](CCCCN)NC(=O)[C@H](CO)NC(=O)[C@H](CC(C)C)NC(=O)[C@H](CC(=O)O)NC(=O)[C@H](CO)NC(=O)[C@@H](NC(=O)[C@H](Cc1ccccc1)NC(=O)[C@@H](NC(=O)CNC(=O)[C@H](CCC(N)=O)NC(=O)C(C)(C)NC(=O)[C@@H](N)Cc1cnc[nH]1)[C@@H](C)O)[C@@H](C)O)C(=O)N[C@@H](CC(=O)O)C(=O)N[C@@H](CCC(=O)O)C(=O)N[C@@H](CCC(N)=O)C(=O)N[C@@H](CCCNC(=N)N)C(=O)N[C@@H](C)C(=O)N[C@@H](CCCCN)C(=O)N[C@@H](CC(C)C)C(=O)N[C@@H](Cc1ccccc1)C(=O)N[C@H](C(=O)N[C@@H](CCC(=O)O)C(=O)N[C@@H](Cc1c[nH]c2ccccc12)C(=O)N[C@@H](CC(C)C)C(=O)NC(C)(C)C(=O)N[C@@H](C)C(=O)NCC(=O)NCC(=O)N1CCC[C@H]1C(=O)N[C@@H](CO)C(=O)N[C@@H](CO)C(=O)NCC(=O)N[C@@H](C)C(=O)N1CCC[C@H]1C(=O)N1CCC[C@H]1C(=O)N1CCC[C@H]1C(=O)N[C@@H](CO)C(N)=O)[C@@H](C)CC)C(=O)O)C(=O)O,solubility at 2 h,[1],≥ 10000 µg/mL
same,solubility at 2 h,[2],1200 µg/mL
same,EC50,Glucagon receptor,0.0276 nM
same,solubility at 2 h,[3],≥ 10000 µg/mL
same,EC50,[4],0.0022 nM
same,Ratio EC50,Homo sapiens,13
same,solubility at 2 h,[5],≥ 10000 µg/mL
same,EC50,[6],2.03 nM
CC[C@H](C)[C@H](NC(=O)[C@H](Cc1ccccc1)NC(=O)[C@H](CC(C)C)NC(=O)[C@H](CCCCN)NC(=O)[C@H](C)NC(=O)[C@H](CS)NC(=O)[C@H](CCC(N)=O)NC(=O)[C@H](CCC(=O)O)NC(=O)[C@H](CC(=O)O)NC(=O)[C@H](CC(C)C)NC(=O)[C@H](CCC(N)=O)NC(=O)[C@H](CCCCN)NC(=O)[C@H](CO)NC(=O)[C@H](CC(C)C)NC(=O)[C@@H](N)CC(=O)O)C(=O)N[C@@H](CCC(=O)O)C(=O)N[C@@H](Cc1c[nH]c2ccccc12)C(=O)N[C@@H](CC(C)C)C(=O)N[C@@H](C)C(=O)N[C@@H](C)C(=O)NCC(=O)NCC(=O)N1CCC[C@H]1C(=O)N[C@@H](CO)C(=O)N[C@@H](CO)C(=O)NCC(=O)N[C@@H](C)C(=O)N1CCC[C@H]1C(=O)N1CCC[C@H]1C(=O)N1CCC[C@H]1C(=O)N[C@@H](CS)C(N)=O (H-DLSKQLDEQCAKLFIEWLAAGGPSSGAPPPC-NH2),IC50,[7],1130 nM
same,EC50,[6],> 100000 nM
CCCCCCCCCCCCCCCCC(=O)[C@H](CCN[C@@H](CCC(=O)NCCCC[C@H](NC(=O)[C@H](CCC(N)=O)NC(=O)[C@H](CCCCN)NC(=O)[C@H](CO)NC(=O)[C@H](CC(C)C)NC(=O)[C@H](CC(=O)O)NC(=O)[C@H](CO)NC(=O)[C@@H](NC(=O)[C@H](Cc1ccccc1)NC(=O)[C@@H](NC(=O)CNC(=O)[C@H](CCC(N)=O)NC(=O)C(C)(C)NC(=O)[C@@H](N)Cc1cnc[nH]1)[C@@H](C)O)[C@@H](C)O)C(=O)N[C@@H](CC(=O)O)C(=O)N[C@@H](CCC(=O)O)C(=O)N[C@@H](CCC(N)=O)C(=O)N[C@@H](CCCNC(=N)N)C(=O)N[C@@H](C)C(=O)N[C@@H](CCCCN)C(=O)N[C@@H](CC(C)C)C(=O)N[C@@H](Cc1ccccc1)C(=O)N[C@H](C(=O)N[C@@H](CCC(=O)O)C(=O)N[C@@H](Cc1c[nH]c2ccccc12)C(=O)N[C@@H](CC(C)C)C(=O)NC(C)(C)C(=O)N[C@@H](C)C(=O)NCC(=O)NCC(=O)N1CCC[C@H]1C(=O)N1CCC[C@H]1C(=O)N[C@@H](CO)C(=O)N[C@@H](C)C(=O)N[C@@H](CCCCN)C(=O)N1CCC[C@H]1C(=O)N1CCC[C@H]1C(=O)N1CCC[C@H]1C(=O)N[C@@H](CCCCN)C(N)=O)[C@@H](C)CC)C(=O)O)C(=O)O,solubility at 2 h,[1],≥ 10000 µg/mL
same,solubility at 2 h,[2],≥ 10000 µg/mL
same,EC50,[8],0.002 nM
same,concentration at 1008 h,[9],0.66 ng/mL
same,EC50,[10],2.05 nM
same,EC50,Glucagon receptor,0.029 nM
same,concentration at 8 h,[11],12.4 ng/mL
same,concentration at 2 h,[12],28 ng/mL
same,Ratio EC50,[13],4
same,Activity,Cynomolgus monkey [14],6.9%
same,Ratio,Cynomolgus monkey [15],5
same,solubility at 2 h,[16],≥ 10000 µg/mL
same,EC50,[4],0.0018 nM
same,AUC at 22 h,[17],254 ng·h/mL
same,Ratio EC50,Homo sapiens,10 to 15
same,concentration at 1 h,[18],21.6 ng/mL
same,EC50,[19],0.129 nM
same,solubility at 2 h,[5],≥ 10000 µg/mL
same,concentration at 4 h,[20],24.3 ng/mL
same,Activity,Cynomolgus monkey [21],7.1%
same,concentration at 22 h,[22],0.69 ng/mL
same,EC50,[6],2.03 nM

# From ChEMBL document CHEMBL4118251 (J Med Chem, 2018)
